Holding throughout (assay type): functional, cell-based
The nature of experiment [1]: Cytotoxicity against human BEAS2B cells after 48 hrs by MTS assay. Particulars: BEAS-2B. On the technique in general: Tetrazolium dyes change colour on reduction, which living cells bring about.
The subject of a further experiment is SMMC-7721. Nature of the experiment: Cytotoxicity against human SMMC7721 cells after 48 hrs by MTS assay. Particulars: SMMC-7721, 48 h. Summed up: (§1)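 Cells grown in RPMI 1640 with 10% FBS and penicillin/streptomycin at 37 °C under 5% CO2. Adherent lines were seeded at 1 × 10^4 cells/well and left to attach for 12 h. Compounds in DMSO were tested at 0.064, 0.32, 1.6, 8 and 40 μM, in triplicate, for 48 h, with cisplatin as positive control. MTS was then added and formazan dissolved in 20% SDS (12 h, room temperature). OD read at 490 nm; IC50 by Reed and Muench method.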

The nature of experiment [2]: Cytotoxicity against human HL60 cells after 48 hrs by MTS assay. The note with it: HL-60, 48 h. In short, it runs like this: as §1
A further experiment relates to SW480. Nature of the experiment: Cytotoxicity against human SW480 cells after 48 hrs by MTS assay. Particulars: SW480, 48 h. Summed up:
as §1

A further experiment deals with MCF7. Put plainly: Cytotoxicity against human MCF7 cells after 48 hrs by MTS assay. The note with it: MCF7, 48 h. In short, it runs like this:
as §1

In the next experiment the test system is A549. Nature of the experiment: Cytotoxicity against human A549 cells after 48 hrs by MTS assay. The note with it: A549, 48 h. In short, it runs like this: as §1

A word on the IC50: it is the midpoint of a concentration-inhibition curve. The low end stands for greater potency, the high end for weaker potency.

Regarding `CO[C@@H]1C=C([C@@H]2C[C@H]3O[C@@]34[C@@]2(C)C[C@H](O)[C@@H]2[C@@]3(C)C=CC(=O)C(C)(C)C3=C(O)C(=O)[C@]24C)[C@@H](OC)O1`, the IC50 in experiment [1] came out at 5 µM; with SMMC-7721, 2.4 µM; in experiment [2], 3.6 µM; with SW480, 3.5 µM; in the experiment on MCF7 it was 4.2 µM; in the experiment with A549, 3.7 µM.
`CC1(C)C(=O)C=C[C@@]2(C)C1=C(O)C(=O)[C@]1(C)[C@@H]2[C@@H](O)C[C@@]2(C)[C@H](C3=CC(=O)O[C@@H]3O)C[C@H]3O[C@]321`: the IC50 in experiment [1] is 9.4 µM; in the experiment with SMMC-7721, 2.2 µM; in experiment [2] it was 3.1 µM; in the experiment on SW480, 2.4 µM; in the experiment with MCF7, 3.9 µM; with A549 it was 2.6 µM.

The values are drawn from ChEMBL document CHEMBL3351792, “Limonoids from the Leaves and Twigs of Walsura yunnanensis” (J Nat Prod, 2014).
